Source: ChEMBL document CHEMBL1142191, “Isolation and characterization of human immunodeficiency virus type 1 resistant to the small-molecule CCR5 antagonist TAK-652” (Antimicrob Agents Chemother, 2007)
pIC50: −log10 of the molar value. Calls of active or inactive are those of the source. The rule behind the calls is not given here.

Experiments:
[1] = tested on: Human immunodeficiency virus 1; test: Antiviral activity in long term culture of HIV1 KK infected PBMCs after 67 passages assessed as p24 antigen levels at escalating concentrations; type: functional, organism-based; details: Human immunodeficiency virus 1, KK
Outline: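 PHA-stimulated PBMCs (5 × 10^6) were infected with R5 clinical isolate KK (100 ng p24) and held compound-free for 2 days at 37°C, then washed. Culture started at 0.2 nM drug and was passaged weekly with fresh same-donor PBMCs. Drug was escalated when treated-culture supernatant p24 (ELISA) exceeded 50% of a parallel untreated control at two consecutive passages.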

[2] = tested on: Human immunodeficiency virus 1; test: Ratio of IC50 for HIV1 KK infected PBMC to IC50 for compound treated HIV1 KK infected PBMC after 67 passages; type: functional
Outline: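 PHA-stimulated PBMCs infected with the passage-67 escape virus (1,400 CCID50, 4 h) were washed and exposed to 0.1–10,000 nM compound, split 1:2 on day 4, and read for day-7 supernatant p24 by ELISA. Triplicate wells in two donor experiments. Fold change = […].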

[3] = tested on: Human immunodeficiency virus 1; test: Inhibition of HIV1 KK infected PBMC; type: functional, organism-based; details: Human immunodeficiency virus 1, KK
[4] = tested on: Human immunodeficiency virus 1; test: Antiviral activity in long term culture of HIV1 KK infected PBMCs after 43 passages assessed as p24 antigen levels; type: functional, organism-based; details: Human immunodeficiency virus 1, KK
Outline: (§1)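 Viruses were isolated at the stated passage from the drug-escalation culture and from the parallel untreated culture, then propagated once in PBMCs. PHA-stimulated PBMCs were infected with 1,400 CCID50 for 4 h, washed, and seeded with 0.1–10,000 nM compound. Cells were split 1:2 on day 4, and supernatant p24 was read by ELISA on day 7. Triplicate wells, two experiments with different donors; IC50 from a logistic least-squares fit.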

[5] = tested on: Human immunodeficiency virus 1; test: Antiviral activity in long term culture of HIV1 KK infected PBMCs after 8 passages assessed as p24 antigen levels; type: functional, organism-based; details: Human immunodeficiency virus 1, KK; outline: as §1
[6] = tested on: Human immunodeficiency virus 1; test: Inhibition of R5 HIV1 replication at 5 uM; type: functional, organism-based
[7] = tested on: Human immunodeficiency virus 1; test: Antiviral activity in long term culture of HIV1 KK infected PBMCs after 56 passages assessed as p24 antigen levels; type: functional, organism-based; details: Human immunodeficiency virus 1, KK; outline: as §1

Row | SMILES | pIC50 [1] | Ratio IC50 [2] | pIC50 [3] | pIC50 [4] | pIC50 [5] | Activity [6] | pIC50 [7]
1 | CC(=O)N1CCC(C(=O)N(CCCN2CCC(Cc3ccc(C(N)=O)cc3)CC2)c2ccc(C)c(Cl)c2)CC1 | 8.89 | 1.6 | – | – | – | – | –
2 | Cc1ccc(-c2ccc3c(c2)C=C(C(=O)Nc2ccc(C[N+](C)(C)C4CCOCC4)cc2)CCC3)cc1.[Cl-] | 7.11 | 37 | – | – | – | – | –
3 | CCCCOCCOc1ccc(-c2ccc3c(c2)/C=C(/C(=O)Nc2ccc([S@@+]([O-])Cc4cncn4CCC)cc2)CCCN3CC(C)C)cc1.CS(=O)(=O)O [CENICRIVIROC MESYLATE] | < 5.00 | >230000 | 9.85 | 9.70 | 9.62 | Active | 7.17
